According to ChEMBL document CHEMBL1144404, “Aminoimidazolylmethyluracil analogues as potent inhibitors of thymidine phosphorylase and their bioreductive nitroimidazolyl prodrugs” (J Med Chem, 2005):

Experiments:
[1] = substrate: Cc1cn([C@H]2C[C@H](O)[C@@H](CO)O2)c(=O)[nH]c1=O; experiment: (§1) Vmax against Escherichia coli thymidine phosphorylase
How it was run: (§2)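 Continuous UV assay at 355 nm and 25 °C in 0.2 mL of 0.1 M potassium phosphate pH 7.4, using recombinant E. coli TP (ca. 0.00883 units per assay) added to start the reaction. Substrate is thymidine or 5-nitro-2'-deoxyuridine; phosphorolysis to 5-nitrouracil followed (εM 13300 M-1 cm-1 for substrate).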

[2] = substrate: O=c1[nH]c(=O)n([C@H]2C[C@H](O)[C@@H](CO)O2)cc1[N+](=O)[O-]; experiment: as §1; how it was run: as §2
[3] = substrate: O=c1[nH]c(=O)n([C@H]2C[C@H](O)[C@@H](CO)O2)cc1[N+](=O)[O-]; experiment: Michaelis-Menten constant against Escherichia coli thymidine phosphorylase; how it was run: as §2
[4] = substrate: O=c1[nH]c(=O)n([C@H]2C[C@H](O)[C@@H](CO)O2)cc1[N+](=O)[O-]; experiment: Vmax against human thymidine phosphorylase
How it was run: (§3)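 Recombinant human TP expressed in V79 Chinese hamster cells, 0.065 absorbance unit per assay. Continuous spectrophotometric assay at 355 nm, 25 °C, 0.1 M phosphate buffer pH 7.4, 0.2 mL total volume, with 5-nitro-2'-deoxyuridine as substrate; kinetic constants from initial rates.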

[5] = substrate: O=c1[nH]c(=O)n([C@H]2C[C@H](O)[C@@H](CO)O2)cc1[N+](=O)[O-]; experiment: Michaelis-Menten constant against human thymidine phosphorylase; how it was run: as §3

B1: Thymidine phosphorylase (Escherichia coli K-12), P07650 (protein)
chain: MFLAQEIIRKKRDGHALSDEEIRFFINGIRDNTISEGQIAALAMTIFFHDMTMPERVSLTMAMRDSGTVLDWKSLHLNGPIVDKHSTGGVGDVTSLMLGPMVAACGGYIPMISGRGLGHTGGTLDKLESIPGFDIFPDDNRFREIIKDVGVAIIGQTSSLAPADKRFYATRDITATVDSIPLITASILAKKLAEGLDALVMDVKVGSGAFMPTYELSEALAEAIVGVANGAGVRTTALLTDMNQVLASSAGNAVEVREAVQFLTGEYRNPRLFDVTMALCVEMLISGKLAKDDAEARAKLQAVLDNGKAAEVFGRMVAAQKGPTDFVENYAKYLPTAMLTKAVYADTEGFVSEMDTRALGMAVVAMGGGRRQASDTIDYSVGFTDMARLGDQVDGQRPLAVIHAKDENNWQEAAKAVKAAIKLADKAPESTPTVYRRISE
Vmax [1]: 1.15 mM/min | Vmax [2]: 0.013 mM/min | Km [3]: 230 µM

B2: Thymidine phosphorylase (Homo sapiens), P19971 (protein)
chain: MAALMTPGTGAPPAPGDFSGEGSQGLPDPSPEPKQLPELIRMKRDGGRLSEADIRGFVAAVVNGSAQGAQIGAMLMAIRLRGMDLEETSVLTQALAQSGQQLEWPEAWRQQLVDKHSTGGVGDKVSLVLAPALAACGCKVPMISGRGLGHTGGTLDKLESIPGFNVIQSPEQMQVLLDQAGCCIVGQSEQLVPADGILYAARDVTATVDSLPLITASILSKKLVEGLSALVVDVKFGGAAVFPNQEQARELAKTLVGVGASLGLRVAAALTAMDKPLGRCVGHALEVEEALLCMDGAGPPDLRDLVTTLGGALLWLSGHAGTQAQGAARVAAALDDGSALGRFERMLAAQGVDPGLARALCSGSPAERRQLLPRAREQEELLAPADGTVELVRALPLALVLHELGAGRSRAGEPLRLGVGAELLVDVGQRLRRGTPWLRVHRDGPALSGPQSRALQEALVLSDRAPFAAPSPFAELVLPPQQ
Vmax [4]: 0.0086 mM/min | Km [5]: 160 µM
